Measurements as given in ChEMBL document CHEMBL4396885, “Thioether-based 2-aminobenzamide derivatives: Novel HDAC inhibitors with potent in vitro and in vivo antitumor activity” (Eur J Med Chem, 2019).
pIC50: −log10 of the molar value.

Assays:
[1] = test system: HeLa; assay: Antiproliferative activity against human HeLa cells assessed as growth inhibition at 2 uM after 72 hrs by CCK-8 assay relative to control; assay type: functional; conditions: read-out: GI
[2] = test system: A549; assay: Antiproliferative activity against human A549 cells assessed as growth inhibition at 2 uM after 72 hrs by CCK-8 assay relative to control; assay type: functional; conditions: A549, 72 h, read-out: GI
[3] = test system: HeLa; assay: Antiproliferative activity against human HeLa cells assessed as growth inhibition at 8 uM after 72 hrs by CCK-8 assay relative to control; assay type: functional; conditions: read-out: GI
[4] = test system: A549; assay: Antiproliferative activity against human A549 cells assessed as decrease in cell viability after 72 hrs by CCK-8 assay; assay type: functional, cell-based; conditions: A549, 72 h
Summary of the method: (§1)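 Cells grown to 70–85% confluence (A375, A549, HCT116 in RPMI1640; HeLa, SMMC7721 in DMEM; 10% FBS, 37 °C, 5% CO2), seeded 4000/well, dosed after 12 h across a concentration range, incubated 72 h, then CCK-8 for 1 h; absorbance at 450 nm. IC50 as mean ± SD of three separate experiments.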

[5] = test system: A-375; assay: Antiproliferative activity against human A375 cells assessed as decrease in cell viability after 72 hrs by CCK-8 assay; assay type: functional, cell-based; conditions: A-375, 72 h; summary of the method: as §1
[6] = test system: HCT-116; assay: Antiproliferative activity against human HCT116 cells assessed as decrease in cell viability after 72 hrs by CCK-8 assay; assay type: functional, cell-based; conditions: HCT-116, 72 h; summary of the method: as §1
[7] = test system: SMMC-7721; assay: Antiproliferative activity against human SMMC7721 cells assessed as growth inhibition at 2 uM after 72 hrs by CCK-8 assay relative to control; assay type: functional; conditions: SMMC-7721, 72 h, read-out: GI
[8] = test system: HCT-116; assay: Antiproliferative activity against human HCT116 cells assessed as growth inhibition at 2 uM after 72 hrs by CCK-8 assay relative to control; assay type: functional; conditions: HCT-116, 72 h, read-out: GI
[9] = test system: HeLa; assay: Antiproliferative activity against human HeLa cells assessed as decrease in cell viability after 72 hrs by CCK-8 assay; assay type: functional, cell-based; summary of the method: as §1
[10] = test system: HCT-116; assay: Antiproliferative activity against human HCT116 cells assessed as growth inhibition at 8 uM after 72 hrs by CCK-8 assay relative to control; assay type: functional; conditions: HCT-116, 72 h, read-out: GI
[11] = test system: A-375; assay: Antiproliferative activity against human A375 cells assessed as growth inhibition at 8 uM after 72 hrs by CCK-8 assay relative to control; assay type: functional; conditions: A-375, 72 h, read-out: GI
[12] = test system: SMMC-7721; assay: Antiproliferative activity against human SMMC7721 cells assessed as decrease in cell viability after 72 hrs by CCK-8 assay; assay type: functional, cell-based; conditions: SMMC-7721, 72 h; summary of the method: as §1
[13] = test system: A-375; assay: Antiproliferative activity against human A375 cells assessed as growth inhibition at 2 uM after 72 hrs by CCK-8 assay relative to control; assay type: functional; conditions: A-375, 72 h, read-out: GI
[14] = test system: A549; assay: Antiproliferative activity against human A549 cells assessed as growth inhibition at 8 uM after 72 hrs by CCK-8 assay relative to control; assay type: functional; conditions: A549, 72 h, read-out: GI
[15] = test system: SMMC-7721; assay: Antiproliferative activity against human SMMC7721 cells assessed as growth inhibition at 8 uM after 72 hrs by CCK-8 assay relative to control; assay type: functional; conditions: SMMC-7721, 72 h, read-out: GI

pIC50 [4]	pIC50 [5]	pIC50 [6]	pIC50 [9]	pIC50 [12]	Compound	inhibition of growth at 2 µM [1]	inhibition of growth at 2 µM [2]	inhibition of growth at 8 µM [3]	inhibition of growth at 2 µM [7]	inhibition of growth at 2 µM [8]	inhibition of growth at 8 µM [10]	inhibition of growth at 8 µM [11]	inhibition of growth at 2 µM [13]	inhibition of growth at 8 µM [14]	inhibition of growth at 8 µM [15]
5.49	5.43	5.58	5.37	5.43	Cc1ccc(SCc2ccc(C(=O)Nc3ccccc3N)cc2)cc1	33.8%	40.5%	79.2%	25.1%	74.8%	84%	67%	17.5%	78.3%	82.7%
–	–	5.43	4.90	–	Nc1ccccc1NC(=O)c1ccc(CSc2ccc(Cl)cc2)cc1	19.2%	47.3%	51.4%	2.93%	17.5%	76.6%	48.6%	25.2%	50.4%	16.5%
5.89	–	–	–	–	CCc1ccc(SCc2ccc(/C=C/C(=O)Nc3ccccc3N)cc2)cc1	3.96%	60.7%	20.9%	13.2%	3.29%	2.68%	58.4%	5.27%	68.6%	19.5%
–	5.44	5.56	5.18	5.35	COC(=O)c1ccccc1SCc1ccc(C(=O)Nc2ccccc2N)cc1	29.8%	44.7%	55.5%	18%	21.8%	92%	70.1%	35.1%	46.1%	62.5%
–	–	5.40	5.30	5.24	Nc1ccccc1NC(=O)c1ccc(CSc2ccc(F)cc2)cc1	27.9%	43.4%	79.3%	6.58%	13.5%	90.6%	54.3%	19.4%	44.5%	81.9%
6.19	5.81	–	–	–	CC(C)(C)c1ccc(SCc2ccc(/C=C/C(=O)Nc3ccccc3N)cc2)cc1	17.5%	71.5%	9.8%	18.3%	6.66%	39%	35.5%	38.4%	79.8%	23.6%
5.92	5.44	–	–	–	Nc1ccccc1NC(=O)/C=C/c1ccc(CSc2ccc(F)cc2)cc1	7.09%	51.2%	10.4%	18.3%	14.1%	20.2%	24.6%	28.8%	59.1%	15.4%
–	5.41	5.54	5.49	5.48	Nc1ccccc1NC(=O)c1ccc(CSc2cccc(F)c2)cc1	22.5%	46.9%	78.4%	18.6%	5.5%	81.3%	76.2%	37.7%	72.7%	83%

The next lines start with the compound.

Compound	pIC50 [4]	pIC50 [5]	pIC50 [6]	pIC50 [9]	pIC50 [12]	inhibition of growth at 2 µM [1]	inhibition of growth at 2 µM [2]	inhibition of growth at 8 µM [3]	inhibition of growth at 2 µM [7]	inhibition of growth at 2 µM [8]	inhibition of growth at 8 µM [10]	inhibition of growth at 8 µM [11]	inhibition of growth at 2 µM [13]	inhibition of growth at 8 µM [14]	inhibition of growth at 8 µM [15]
Cc1cc(C)cc(SCc2ccc(/C=C/C(=O)Nc3ccccc3N)cc2)c1	–	–	–	–	–	11.7%	46.1%	3.39%	8.61%	7.98%	4.2%	2.49%	8.78%	47.3%	7.13%
COc1ccc(SCc2ccc(/C=C/C(=O)Nc3ccccc3N)cc2)cc1OC	–	–	–	–	–	10.1%	65.5%	21.9%	14.3%	12.9%	49.5%	46.4%	46%	80.6%	44.6%
CC(C)(C)c1ccc(SCc2ccc(C(=O)Nc3ccccc3N)cc2)cc1	–	–	–	–	–	9.73%	38.6%	40.2%	23.6%	4.81%	60.5%	33.1%	2.13%	67%	46.1%
Nc1ccccc1NC(=O)/C=C/c1ccc(CSc2ccc(C(F)(F)F)cn2)cc1	–	–	–	–	–	6.07%	51.7%	6.82%	12.1%	4.42%	14.9%	3.96%	10.3%	56.5%	20.1%
Nc1ccccc1NC(=O)c1ccc(CSc2ccc(C(F)(F)F)cn2)cc1	–	–	–	–	–	11.5%	37.1%	16.5%	12.4%	1.2%	25.8%	5.34%	4.3%	38.9%	7.57%
Nc1ccccc1NC(=O)/C=C/c1ccc(CSc2cccc(F)c2)cc1	–	–	–	–	–	2.25%	50.7%	18.6%	8.56%	7.95%	3.22%	9.08%	6.75%	56.6%	8.25%
Nc1ccccc1NC(=O)/C=C/c1ccc(CSc2cccc3ccccc23)cc1	6.08	–	–	–	–	20.6%	59.3%	22.1%	3.7%	11%	35.2%	36%	1.55%	71.2%	18.3%
Cc1ccc(SCc2ccc(/C=C/C(=O)Nc3ccccc3N)cc2)cc1	–	–	–	–	–	25.4%	43.4%	21.7%	22%	6.23%	4.93%	31.2%	22.9%	48.2%	22.1%
Nc1ccccc1NC(=O)/C=C/c1ccc(CSCCc2ccccc2)cc1	5.94	4.80	–	–	4.96	0.19%	45.7%	3.57%	14.7%	18%	10.6%	37.4%	41.9%	50.3%	15.8%
Nc1ccccc1NC(=O)/C=C/c1ccc(CSc2ccc(Cl)cc2)cc1	–	–	–	–	–	1.94%	55.2%	17.3%	15.2%	5.62%	3.27%	48.2%	13.4%	59.6%	16.4%
Nc1ccccc1NC(=O)c1ccc(CSc2ccc(Br)cc2)cc1	–	–	–	–	–	18.8%	33.2%	38.2%	10%	9.96%	67.7%	6.17%	4.35%	45.6%	25.3%
